Assay results from ChEMBL document CHEMBL1141000, “cis-Nitromethylene neonicotinoids as new nicotinic family: synthesis, structural diversity, and insecticidal evaluation of hexahydroimidazo[1,2-alpha]pyridine” (2008).
Converted amounts (≈) assume the structure as drawn.

Assays:
Type in all cases: functional
Aphis craccivora [1] = assay: Insecticidal activity against Aphis craccivora assessed as mortality at 500 mg/L
Aphis craccivora [2] = assay: Insecticidal activity against Aphis craccivora
Nilaparvata lugens [3] = assay: Insecticidal activity against imidacloprid-sensitive Nilaparvata lugens
Procedure, shortened: (§1)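 Nilaparvata lugens (brown planthopper), sensitive and imidacloprid-resistant strains tested separately, using a protocol similar to the pea aphid bioassay. Activity expressed as LC50 (mg/L).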

Nilaparvata lugens [4] = assay: Insecticidal activity against imidacloprid-resistant Nilaparvata lugens; procedure, shortened: as §1

SMILES	Activity (Aphis craccivora [1])	LC50 (Aphis craccivora [2])	LC50 (Nilaparvata lugens [3])	LC50 (Nilaparvata lugens [4])
CC1CC(O)N2CCN(Cc3ccc(Cl)nc3)C2=C1[N+](=O)[O-] (stereo unspecified)	100%	31.5 µg/mL (≈ 97 µM)	20.7 µg/mL (≈ 63.8 µM)	7.36 µg/mL (≈ 22.7 µM)
CCOC1CC(C(C)C)C([N+](=O)[O-])=C2N(Cc3ccc(Cl)nc3)CCN21 (stereo unspecified)	72%			
CC1C([N+](=O)[O-])=C2N(Cc3ccc(Cl)nc3)CCN2C(O)C1C (stereo unspecified)	50%			
C=CCOC1CC(C)C([N+](=O)[O-])=C2N(Cc3ccc(Cl)nc3)CCN21 (stereo unspecified)	100%			
CC1CC(OCCO)N2CCN(Cc3ccc(Cl)nc3)C2=C1[N+](=O)[O-] (stereo unspecified)	0%			
CCCCOC1CC(C)C([N+](=O)[O-])=C2N(Cc3ccc(Cl)nc3)CCN21 (stereo unspecified)	58.4%			
CCC1CC(O)N2CCN(Cc3ccc(Cl)nc3)C2=C1[N+](=O)[O-] (stereo unspecified)	100%	61 µg/mL (≈ 180 µM)		
COC1CC(c2ccccc2)C([N+](=O)[O-])=C2N(Cc3ccc(Cl)nc3)CCN21 (stereo unspecified)	50%			
COC1CC(C)C([N+](=O)[O-])=C2N(Cc3ccc(Cl)nc3)CCN21 (stereo unspecified)	100%	50 µg/mL (≈ 148 µM)		
CCOC1CC(C)C([N+](=O)[O-])=C2N(Cc3ccc(Cl)nc3)CCN21 (stereo unspecified)	100%	65.4 µg/mL (≈ 185 µM)		
CCCC1CC(OC)N2CCN(Cc3ccc(Cl)nc3)C2=C1[N+](=O)[O-] (stereo unspecified)	89%			
CC(C)OC1CC(c2ccccc2)C([N+](=O)[O-])=C2N(Cc3ccc(Cl)nc3)CCN21 (stereo unspecified)	0%			
CC1CC(OCCCl)N2CCN(Cc3ccc(Cl)nc3)C2=C1[N+](=O)[O-] (stereo unspecified)	100%	74.7 µg/mL (≈ 193 µM)		
CCCC1CC(O)N2CCN(Cc3ccc(Cl)nc3)C2=C1[N+](=O)[O-] (stereo unspecified)	25%			
O=[N+]([O-])C1=C2N(Cc3ccc(Cl)nc3)CCN2C(O)CC1c1ccccc1 (stereo unspecified)	30%			
CCCOC1CC(c2ccccc2)C([N+](=O)[O-])=C2N(Cc3ccc(Cl)nc3)CCN21 (stereo unspecified)	45%			
CCCOC1CC(CC)C([N+](=O)[O-])=C2N(Cc3ccc(Cl)nc3)CCN21 (stereo unspecified)	100%	86.4 µg/mL (≈ 227 µM)		
CCCCC1CC(O)N2CCN(Cc3ccc(Cl)nc3)C2=C1[N+](=O)[O-] (stereo unspecified)	85%			
COC1C(C)CC([N+](=O)[O-])=C2N(Cc3ccc(Cl)nc3)CCN21 (stereo unspecified)	73%			
CCC1CC(OC)N2CCN(Cc3ccc(Cl)nc3)C2=C1[N+](=O)[O-] (stereo unspecified)	90%		1.07 µg/mL (≈ 3.03 µM)	8.87 µg/mL (≈ 25.1 µM)

SMILES	Activity (Aphis craccivora [1])	LC50 (Aphis craccivora [2])	LC50 (Nilaparvata lugens [3])	LC50 (Nilaparvata lugens [4])
O=[N+]([O-])C1=C2N(Cc3ccc(Cl)nc3)CCN2C(O)C2CCCCC12 (stereo unspecified)	0%			
O=[N+]([O-])/N=C1\NCCN1Cc1ccc(Cl)nc1 [IMIDACLOPRID]	100%	7.9 µg/mL (≈ 30.9 µM)	0.14 µg/mL (≈ 0.548 µM)	19.7 µg/mL (≈ 77.2 µM)
CC(C)OC1C(C)CC([N+](=O)[O-])=C2N(Cc3ccc(Cl)nc3)CCN21 (stereo unspecified)	67%			
CCOC1CC(CC)C([N+](=O)[O-])=C2N(Cc3ccc(Cl)nc3)CCN21 (stereo unspecified)	100%	48.9 µg/mL (≈ 133 µM)		
CC(C)C1CC(O)N2CCN(Cc3ccc(Cl)nc3)C2=C1[N+](=O)[O-] (stereo unspecified)	0%			
CCCC1CC(OC(C)C)N2CCN(Cc3ccc(Cl)nc3)C2=C1[N+](=O)[O-] (stereo unspecified)	79%			
CC1(O)CCC([N+](=O)[O-])=C2N(Cc3ccc(Cl)nc3)CCN21 (stereo unspecified)	90%			
CCCOC1CC(C)C([N+](=O)[O-])=C2N(Cc3ccc(Cl)nc3)CCN21 (stereo unspecified) [PAICHONGDING]	100%	33.7 µg/mL (≈ 91.8 µM)	7.35 µg/mL (≈ 20 µM)	7.2 µg/mL (≈ 19.6 µM)
CC1CC(OCc2ccccc2)N2CCN(Cc3ccc(Cl)nc3)C2=C1[N+](=O)[O-] (stereo unspecified)	94%			
CCC(C)OC1CC(C)C([N+](=O)[O-])=C2N(Cc3ccc(Cl)nc3)CCN21 (stereo unspecified)	0%			
CCC1C([N+](=O)[O-])=C2N(Cc3ccc(Cl)nc3)CCN2C(O)C1C (stereo unspecified)	0%			
CCC1CC(OC(C)C)N2CCN(Cc3ccc(Cl)nc3)C2=C1[N+](=O)[O-] (stereo unspecified)	100%	88.9 µg/mL (≈ 233 µM)		
CCOC1CC(c2ccccc2)C([N+](=O)[O-])=C2N(Cc3ccc(Cl)nc3)CCN21 (stereo unspecified)	89%			
CCCOC1CC(CCC)C([N+](=O)[O-])=C2N(Cc3ccc(Cl)nc3)CCN21 (stereo unspecified)	82%			
CCCC1CC(OCC)N2CCN(Cc3ccc(Cl)nc3)C2=C1[N+](=O)[O-] (stereo unspecified)	95%			
CC1CC(OC2CCCCC2)N2CCN(Cc3ccc(Cl)nc3)C2=C1[N+](=O)[O-] (stereo unspecified)	0%			
CC(C)OC1CC(C)C([N+](=O)[O-])=C2N(Cc3ccc(Cl)nc3)CCN21 (stereo unspecified)	100%	96.2 µg/mL (≈ 262 µM)	5.57 µg/mL (≈ 15.2 µM)	6.33 µg/mL (≈ 17.3 µM)
CC(C)COC1CC(C)C([N+](=O)[O-])=C2N(Cc3ccc(Cl)nc3)CCN21 (stereo unspecified)	0%			
O=[N+]([O-])C1=C2N(Cc3ccc(Cl)nc3)CCN2C(O)CC1c1ccc([N+](=O)[O-])cc1 (stereo unspecified)	0%			
CC1CC([N+](=O)[O-])=C2N(Cc3ccc(Cl)nc3)CCN2C1O (stereo unspecified)	70%			
